How the values were obtained:
[1] = target: T1, purified full length recombinant human PR-B (Homo sapiens, UniProt P06401); assay: Competitive radiometric receptor binding assay
T1 sequence (P06401 1-933): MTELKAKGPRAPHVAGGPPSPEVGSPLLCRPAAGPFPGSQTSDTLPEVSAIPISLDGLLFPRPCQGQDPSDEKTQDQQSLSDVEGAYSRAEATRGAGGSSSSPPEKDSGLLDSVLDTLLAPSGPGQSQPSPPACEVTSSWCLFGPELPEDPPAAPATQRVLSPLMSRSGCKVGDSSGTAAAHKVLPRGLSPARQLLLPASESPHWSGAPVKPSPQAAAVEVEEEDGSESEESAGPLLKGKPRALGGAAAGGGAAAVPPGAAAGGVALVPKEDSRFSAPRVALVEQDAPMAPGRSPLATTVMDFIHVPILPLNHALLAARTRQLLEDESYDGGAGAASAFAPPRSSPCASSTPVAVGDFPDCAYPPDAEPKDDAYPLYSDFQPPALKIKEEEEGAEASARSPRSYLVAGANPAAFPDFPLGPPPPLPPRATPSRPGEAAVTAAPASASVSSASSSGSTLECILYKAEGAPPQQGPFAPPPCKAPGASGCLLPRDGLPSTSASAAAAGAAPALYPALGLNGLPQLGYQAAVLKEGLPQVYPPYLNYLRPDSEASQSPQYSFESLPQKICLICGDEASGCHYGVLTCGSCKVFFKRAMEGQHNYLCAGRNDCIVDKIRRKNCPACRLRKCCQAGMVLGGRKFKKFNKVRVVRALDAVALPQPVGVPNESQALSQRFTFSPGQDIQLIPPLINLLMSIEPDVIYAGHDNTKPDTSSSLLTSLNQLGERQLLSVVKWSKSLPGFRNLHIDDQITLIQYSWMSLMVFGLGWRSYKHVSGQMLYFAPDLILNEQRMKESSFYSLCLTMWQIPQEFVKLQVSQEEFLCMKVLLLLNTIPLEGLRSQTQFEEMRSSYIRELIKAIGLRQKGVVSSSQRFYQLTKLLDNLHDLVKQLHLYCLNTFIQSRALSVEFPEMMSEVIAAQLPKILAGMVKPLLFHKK

pS2 mRNA = assay: qRT-PCR of 17β-estradiol-induced pS2 mRNA; assay type: cell-based; details: 2 hours; compound 51 at 5 μM
[2] = target: purified luciferase protein (Photinus pyralis, UniProt P08659); assay: Enzyme inhibition assay with purified luciferase protein; assay type: biochemical; details: 0.05 ng pure luciferase protein, 10 μM compound
Procedure, shortened: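 Purified firefly luciferase was used at a final 0.01 ng/μl in OneGlo buffer, with test compound diluted to 10 μM in buffer. After adding BrightGlo luciferase reagent, samples were held 5 min and luminescence measured.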

[3] = tested on: endogenous PR-regulated alkaline phosphatase activity in T47D breast cancer cells; assay: Progesterone-induced alkaline phosphatase assay in T47D cells; assay type: cell-based, human; details: by 5 μM
Procedure, shortened: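 T47D cells were moved to phenol red-free medium with 10% charcoal-dextran FBS four days ahead. Cells were seeded overnight, then treated 24 h with 2.5 nM progesterone ± test compound in DMSO. Supernatant assayed with CSPD/diethanolamine pH 9.5 buffer, 1 h at RT, luminescence (542 nm). Untreated-compound activity = 100%; ≥3 experiments, mean ± SEM.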

[4] = target: T2, alkaline phosphatase (AlkP) (Homo sapiens, UniProt P05186); assay: Direct alkaline phosphatase inhibition in cell lysates; assay type: biochemical; details: lysates of progesterone-treated cells, 10 μM compound, 15 minutes
T2 sequence (P05186 18-524): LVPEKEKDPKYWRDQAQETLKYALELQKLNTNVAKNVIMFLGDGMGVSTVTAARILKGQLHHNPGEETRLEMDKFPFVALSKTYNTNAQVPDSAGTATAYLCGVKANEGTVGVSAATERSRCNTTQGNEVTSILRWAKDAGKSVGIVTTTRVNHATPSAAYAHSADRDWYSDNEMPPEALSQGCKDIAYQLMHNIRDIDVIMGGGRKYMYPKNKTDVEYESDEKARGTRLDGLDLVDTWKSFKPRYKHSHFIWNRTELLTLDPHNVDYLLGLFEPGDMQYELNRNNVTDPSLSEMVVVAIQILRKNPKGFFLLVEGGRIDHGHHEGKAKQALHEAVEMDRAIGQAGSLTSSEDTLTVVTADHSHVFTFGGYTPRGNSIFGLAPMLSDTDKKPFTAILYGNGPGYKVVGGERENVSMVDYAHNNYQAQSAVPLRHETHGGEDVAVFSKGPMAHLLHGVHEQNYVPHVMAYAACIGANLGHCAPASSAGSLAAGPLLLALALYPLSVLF
Procedure, shortened: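 Lysates of cells given 2.5 nM progesterone to induce AlkP were aliquoted and exposed to 10 μM test compound for 15 min. Then added: buffer of 100 mM diethanolamine pH 9.5, 1 mM MgCl2, 0.4 mM CSPD chemiluminescent substrate and 1X Emerald II enhancer. After 1 h at room temperature, luminescence was read.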

ER = target: T3, ER (Homo sapiens, UniProt P03372); assay: ER reporter gene assay; assay type: cell-based; details: 10 μM compound, 5 nM estradiol, 24 h; % of maximal luciferase activity (100%)
T3 sequence (P03372 1-595): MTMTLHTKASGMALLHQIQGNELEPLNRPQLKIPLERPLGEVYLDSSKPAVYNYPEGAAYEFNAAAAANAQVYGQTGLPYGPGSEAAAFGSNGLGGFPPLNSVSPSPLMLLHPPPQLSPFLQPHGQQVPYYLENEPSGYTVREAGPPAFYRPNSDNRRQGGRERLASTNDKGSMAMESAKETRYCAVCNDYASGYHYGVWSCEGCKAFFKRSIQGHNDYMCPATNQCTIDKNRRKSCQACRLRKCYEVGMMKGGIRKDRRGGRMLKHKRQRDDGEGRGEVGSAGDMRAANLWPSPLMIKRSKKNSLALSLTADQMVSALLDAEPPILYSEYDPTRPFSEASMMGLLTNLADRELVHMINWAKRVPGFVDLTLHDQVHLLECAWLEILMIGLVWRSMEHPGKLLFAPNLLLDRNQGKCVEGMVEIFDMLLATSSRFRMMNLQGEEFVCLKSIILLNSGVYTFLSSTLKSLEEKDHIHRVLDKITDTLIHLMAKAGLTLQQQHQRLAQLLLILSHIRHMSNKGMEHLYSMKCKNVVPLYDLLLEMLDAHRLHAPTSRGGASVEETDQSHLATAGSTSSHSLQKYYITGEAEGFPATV

PR = target: T4, PR (Homo sapiens, UniProt P06401); assay: PR reporter gene assay; assay type: cell-based
T4 sequence (P06401 165-933 limits assumed): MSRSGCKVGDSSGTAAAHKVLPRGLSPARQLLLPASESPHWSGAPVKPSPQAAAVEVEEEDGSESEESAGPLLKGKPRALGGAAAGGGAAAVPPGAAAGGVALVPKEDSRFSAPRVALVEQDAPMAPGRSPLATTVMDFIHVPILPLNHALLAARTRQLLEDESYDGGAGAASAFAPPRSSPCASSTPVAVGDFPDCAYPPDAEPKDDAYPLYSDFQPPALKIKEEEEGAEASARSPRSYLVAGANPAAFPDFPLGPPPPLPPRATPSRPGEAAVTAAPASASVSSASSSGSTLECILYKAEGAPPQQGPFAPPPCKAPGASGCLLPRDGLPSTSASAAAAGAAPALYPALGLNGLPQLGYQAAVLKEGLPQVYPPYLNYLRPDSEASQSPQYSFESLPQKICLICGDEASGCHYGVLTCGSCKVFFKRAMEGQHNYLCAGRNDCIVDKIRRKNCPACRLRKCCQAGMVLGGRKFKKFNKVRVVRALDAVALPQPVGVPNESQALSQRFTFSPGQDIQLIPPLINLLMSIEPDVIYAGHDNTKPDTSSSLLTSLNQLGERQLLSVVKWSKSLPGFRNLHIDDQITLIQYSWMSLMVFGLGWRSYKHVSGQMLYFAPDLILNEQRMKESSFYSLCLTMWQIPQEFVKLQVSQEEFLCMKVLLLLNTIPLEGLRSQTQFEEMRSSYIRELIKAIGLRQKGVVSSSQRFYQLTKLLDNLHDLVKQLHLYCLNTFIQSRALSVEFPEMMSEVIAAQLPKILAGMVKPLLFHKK

[5] = tested on: alkaline phosphatase mRNA; assay: qRT-PCR of progesterone-induced alkaline phosphatase mRNA; assay type: cell-based, human; details: 10 nM P, 24 h

Chain of purified luciferase protein (P08659 whole entry): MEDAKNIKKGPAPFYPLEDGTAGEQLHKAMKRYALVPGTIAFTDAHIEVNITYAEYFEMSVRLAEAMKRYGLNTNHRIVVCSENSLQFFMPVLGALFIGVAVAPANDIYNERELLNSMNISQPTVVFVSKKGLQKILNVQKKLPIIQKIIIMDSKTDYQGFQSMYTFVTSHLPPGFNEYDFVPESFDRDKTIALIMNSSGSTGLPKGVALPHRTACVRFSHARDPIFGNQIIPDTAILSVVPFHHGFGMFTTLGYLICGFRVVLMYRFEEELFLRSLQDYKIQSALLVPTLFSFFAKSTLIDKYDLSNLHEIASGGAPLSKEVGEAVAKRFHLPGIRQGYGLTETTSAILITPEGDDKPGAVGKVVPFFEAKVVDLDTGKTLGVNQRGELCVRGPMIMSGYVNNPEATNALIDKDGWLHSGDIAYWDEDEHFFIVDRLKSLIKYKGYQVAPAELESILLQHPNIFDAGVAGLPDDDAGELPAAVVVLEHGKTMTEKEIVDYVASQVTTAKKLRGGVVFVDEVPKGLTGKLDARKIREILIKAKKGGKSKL

## CCC(CC)CSc1nc2c([nH]1)c(=S)n(C)c(=O)n2C [Compound 51, 6-thio-8-(2-ethylbutyl)thiotheophylline]
[1]; 10 nM tritiated R5020, 10 nM PR-B, 18-24 h at 0°C
  fold weaker binding to PR than R5020: 4,700 fold
[1]; at functionally significant concentrations
  ability to compete with radio-labeled R5020 for binding to PR: little or no ability to compete
pS2 mRNA
  effect on 17β-estradiol induction of pS2 mRNA: no effect
[2]
  direct inhibition of luciferase enzymatic activity: did not inhibit
[3]
  inhibition of progesterone-induced AlkP activity at 5 μM: complete inhibition
[4]
  direct inhibition of alkaline phosphatase activity in lysates: failed to significantly inhibit activity
ER
  Reporter Assay (% Activity) ER: 54%
PR; concentrations of 30 μM and higher
  agonist activity: no observed agonist activity
PR; same T47D cells, same MMTV-luciferase reporter
  fold more potent inhibitor of PR than GR: 6.1 fold
[5]; 5 μM compound
  inhibition of progesterone induction of AlkP mRNA: 74%
[5]; 10 μM compound
  inhibition of progesterone induction of AlkP mRNA (in words): completely blocked
